Data set [1] can be described thus: Chemical stability of the compound assessed as formation of prostaglandin A2 at 6.31 x 10^-4 M at pH 3.50 at 25 degC by HPLC analysis. As to conditions: buffer, pH 3.5, 631 µM. Type of data set: physicochemical. The method in brief:
(§1)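 Ketal incubated at 25 ± 0.5 °C, pH 2.0–6.5, in 0.1 M buffers (HCl, chloroacetic, acetic, succinic, phosphoric) with ionic strength set to 0.10 M by KCl. Initial ketal was 0.25 mg/mL at pH 2.0–3.5 and 0.50 mg/mL at pH 4.5–6.5. Timed aliquots were EtOAc-extracted for HPLC at 263 nm, quantified by peak-area ratios against calibration mixtures, and first-order rate constants fitted.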

Data set [2] is described as follows: Chemical stability of the compound assessed as formation of prostaglandin A2 at pH 6.50. As to conditions: buffer, pH 6.5. Type of data set: physicochemical.
Data set [3] in a line: Chemical stability of the compound assessed as formation of prostaglandin A2 at pH 4.53. It counts as physicochemical. As to conditions: buffer.
A short description of data set [4]: Chemical stability of the compound assessed as formation of prostaglandin A2 at 12.61 x 10^-4 M at pH 4.53 at 25 degC by HPLC analysis. Type of data set: physicochemical. To be noted: buffer, pH 4.53, 1261 µM. The method in brief: as §1
Data set [5] is described as follows: Chemical stability of the compound assessed as formation of prostaglandin A2 at pH 2.08. It counts as physicochemical. To be noted: buffer.
Data set [6] in a line: Chemical stability of the compound assessed as formation of prostaglandin A2 at pH 2.99. It counts as physicochemical. To be noted: buffer.
Data set [7] can be described thus: Chemical stability of the compound assessed as formation of prostaglandin A2 at pH 3.50. It counts as physicochemical. To be noted: buffer, pH 3.5.
Data set [8] can be described thus: Chemical stability of the compound assessed as formation of prostaglandin A2 at pH 5.50. Type of data set: physicochemical. To be noted: buffer, pH 5.5.
Data set [9] is described as follows: Chemical stability of the compound assessed as half life of formation of prostaglandin A2 at pH 2 at 25 degC by HPLC analysis. Type of data set: physicochemical. As to conditions: buffer. The method, boiled down:
as §1

Data set [10] can be described thus: Chemical stability of the compound assessed as formation of prostaglandin E2 at 12.61 x 10^-4 M at pH 5.50 at 25 degC by HPLC analysis. To be noted: buffer, pH 5.5, 1261 µM. It counts as physicochemical. The method, boiled down:
as §1

Data set [11] can be described thus: Chemical stability of the compound assessed as formation of prostaglandin E2 at 12.61 x 10^-4 M at pH 6.50 at 25 degC by HPLC analysis. As to conditions: buffer, pH 6.5, 1261 µM. It counts as physicochemical. The method in brief:
as §1

The nature of data set [12]: Chemical stability of the compound assessed as half life of formation of prostaglandin E2 at pH 2 at 25 degC by HPLC analysis. It counts as physicochemical. As to conditions: buffer. The method, boiled down: as §1
Data set [13] has as its system Rhesus monkey. Briefly: Increase of uterine contractions in rhesus monkey at 16.87 mg, po administered on 100th day of pregnancy. It counts as functional, organism-based. To be noted: Macaca mulatta. The method, boiled down:
(§2)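 Female rhesus monkeys on day 100 of pregnancy received an oral dose of 5.62 or 16.87 mg in 0.1 M THAM buffer, pH 8.5. Uterine contraction frequency and amplitude (mmHg) were recorded through an open-ended catheter in the amniotic cavity and compared with pretreatment activity.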

For data set [14], the system named is Rhesus monkey. Briefly: Increase of uterine motility in rhesus monkey at 5.62 mg, po administered on 100th day of pregnancy. It counts as functional, organism-based. As to conditions: Macaca mulatta. The method, boiled down:
as §2

Data set [15] deals with Rhesus monkey. Kind of data set: Increase of amplitude of uterine contractions in rhesus monkey at 5.62 mg, po administered on 100th day of pregnancy. It counts as functional, Macaca mulatta. The method, boiled down:
as §2

The test system of data set [16] is Rhesus monkey. Kind of data set: Increase of uterine contractions in rhesus monkey at 5.62 mg, po administered on 100th day of pregnancy. It counts as functional, organism-based. As to conditions: Macaca mulatta. The method in brief: as §2
The nature of data set [17]: Chemical stability of the compound assessed as formation of prostaglandin E2 at 6.31 x 10^-4 M at pH 2.99 at 25 degC by HPLC analysis. Type of data set: physicochemical. To be noted: buffer, pH 2.99, 631 µM. The method in brief: as §1
A short description of data set [18]: Chemical stability of the compound assessed as formation of prostaglandin E2 at pH 2.08 to 6.50 at 25 degC by HPLC analysis. It counts as physicochemical. As to conditions: buffer. The method in brief: as §1
Data set [19] in a line: Chemical stability of the compound assessed as formation of prostaglandin E2 at 6.31 x 10^-4 M at pH 3.50 at 25 degC by HPLC analysis. As to conditions: buffer, pH 3.5, 631 µM. It counts as physicochemical. The method in brief: as §1
The test system of data set [20] is Rhesus monkey. Kind of data set: Increase of amplitude of uterine contractions in rhesus monkey at 16.87 mg, po administered on 100th day of pregnancy. It counts as functional, organism-based. To be noted: Macaca mulatta. The method, boiled down: as §2
Data set [21] is described as follows: Drug metabolism assessed as disappearance of compound at pH 3.5 at 25 degC by HPLC analysis. Type of data set: physicochemical. As to conditions: read-out: Drug metabolism. The method, boiled down: as §1
A short description of data set [22]: Chemical stability of the compound assessed as formation of prostaglandin E2 at 12.61 x 10^-4 M at pH 4.53 at 25 degC by HPLC analysis. It counts as physicochemical. As to conditions: buffer, pH 4.53, 1261 µM. The method, boiled down:
as §1

Data set [23] is described as follows: Chemical stability of the compound assessed as formation of prostaglandin E2 at 6.31 x 10^-4 M at pH 2.08 at 25 degC by HPLC analysis. It counts as physicochemical. As to conditions: buffer, pH 2.08, 631 µM. The method, boiled down:
as §1

Active and inactive are the calls of the source. No cut-off for these calls is given here.

For `CCCCC[C@H](O)/C=C/[C@H]1[C@H](O)CC(=O)[C@@H]1C/C=C\CCCC(=O)O` [DINOPROSTONE], the K in [1] came out at 5.8 ×10⁻⁷ /s; in [2] it was 5.3 ×10⁻⁷ /s; in data set [3], 3.1 ×10⁻⁷ /s; in data set [4] it was 3.36 ×10⁻⁷ /s; in [5] it was 5.8 ×10⁻⁷ /s; in data set [6], 2.8 ×10⁻⁷ /s. Moreover, the values for the K in [7] and in [8] were 2.3 ×10⁻⁷ /s and 4 ×10⁻⁷ /s, respectively. The t1/2 in data set [9] came out at 336 h.

For the compound `CCCCC[C@H](O)/C=C/[C@H]1[C@H](O)CC2(OCCO2)[C@@H]1C/C=C\CCCC(=O)O`, the K is 1.71 ×10⁻⁷ /s in data set [10]; 2.58 ×10⁻⁸ /s in data set [11]; 2.29 ×10⁻⁵ /s in data set [17]; 2.24 ×10⁻² /s/M in [18]; 5.78 ×10⁻⁶ /s in data set [19]; 7.61 ×10⁻⁷ /s in data set [22]. The K in [23] is reported as 1.93 ×10⁻⁴ /s. Also, the t1/2 in data set [12] turned out to be 1 h. The result in data set [13], in [14], in data set [16] and in data set [20] was Active. In data set [15], the Activity was 7 mmHg. Moreover, the degraded in data set [21] was found to be 70%.

These data come from ChEMBL document CHEMBL3272050, “Prostaglandin prodrugs. 5.1 Prostaglandin E2 ethylene ketal” (J Med Chem, 1977).
